From ChEMBL document CHEMBL1156509, “Survival in the presence of antifungals: genome-wide expression profiling of Aspergillus niger in response to sublethal concentrations of caspofungin and fenpropimorph” (2007)
Activity calls are given as the source filed them. The calls are words filed in the database; no cut-off is given here.

What was measured:
Assay type in all cases: functional, organism-based
Aspergillus niger [1] = test: Induction of GFP tagged PagsA expression in Aspergillus niger JvD1.1 at 104.2 ug/mL by fluorescence microscopy
Summary of the method: (§1)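 agsA promoter-GFP reporters, cytoplasmic (JvD1.1) or nuclear H2B-targeted (RD6.47). Germlings pre-grown 6 h at 37 °C in 2× CM, exposed 3 h at 30 °C to seven 2-fold dilutions. GFP levels were scored by fluorescence microscopy as 0 (basal), 1 (intermediate) or 2 (high). Controls: gpdA-H2B-GFP strain MA26.1 (positive), N402 (negative).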

Aspergillus niger [2] = test: Induction of GFP tagged PagsA-H2B expression in Aspergillus niger RD6.47 at 104.2 ug/mL by fluorescence microscopy; summary of the method: as §1
Aspergillus niger [3] = test: Antifungal activity against Aspergillus niger JvD1.1 at 104.2 ug/mL by microtiter plate
Summary of the method: (§2)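 Reporter conidia (2×10^4 per well) were pre-grown 6 h at 37 °C in 2× CM in glass-bottom plates. An equal volume of a 2-fold dilution series (seven concentrations) was added, then 3 h at 30 °C. Medium was discarded and adherent germlings imaged. Growth inhibition was scored 0/1/2 from hyphal length.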

Aspergillus niger [4] = test: Antifungal activity against Aspergillus niger RD6.47 at 104.2 ug/mL by microtiter plate; summary of the method: as §2

Row | SMILES | Activity (Aspergillus niger [1]) | Activity (Aspergillus niger [2]) | Activity (Aspergillus niger [3]) | Activity (Aspergillus niger [4])
1 | CN(C/C=C/C#CC(C)(C)C)Cc1cccc2ccccc12 | Active | Active | – | –
2 | C[C@@H]1C[C@@H]([C@H](O)CC2CC(=O)NC(=O)C2)C(=O)[C@@H](C)C1 | inactive | inactive | Active | Active
3 | Cc1cc(C2CC2)nc(Nc2ccccc2)n1 | Active | Active | – | –
